Compound activity (PubChem BioAssay)
KCNQ1 act – human KCNQ1 channel potentiation or activation; P51787; CHO-K1 KCNQ1, thallium flux FluxOR fluorescence; hits give high values; B-score at 10 µM; actives 0.35% (n = 310,000);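 active = fluorescence ratio B-score, a plate-corrected score, at least three library SD, with initial intensity B-score within 5 SD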
Target sequence (P51787 whole entry, looked up): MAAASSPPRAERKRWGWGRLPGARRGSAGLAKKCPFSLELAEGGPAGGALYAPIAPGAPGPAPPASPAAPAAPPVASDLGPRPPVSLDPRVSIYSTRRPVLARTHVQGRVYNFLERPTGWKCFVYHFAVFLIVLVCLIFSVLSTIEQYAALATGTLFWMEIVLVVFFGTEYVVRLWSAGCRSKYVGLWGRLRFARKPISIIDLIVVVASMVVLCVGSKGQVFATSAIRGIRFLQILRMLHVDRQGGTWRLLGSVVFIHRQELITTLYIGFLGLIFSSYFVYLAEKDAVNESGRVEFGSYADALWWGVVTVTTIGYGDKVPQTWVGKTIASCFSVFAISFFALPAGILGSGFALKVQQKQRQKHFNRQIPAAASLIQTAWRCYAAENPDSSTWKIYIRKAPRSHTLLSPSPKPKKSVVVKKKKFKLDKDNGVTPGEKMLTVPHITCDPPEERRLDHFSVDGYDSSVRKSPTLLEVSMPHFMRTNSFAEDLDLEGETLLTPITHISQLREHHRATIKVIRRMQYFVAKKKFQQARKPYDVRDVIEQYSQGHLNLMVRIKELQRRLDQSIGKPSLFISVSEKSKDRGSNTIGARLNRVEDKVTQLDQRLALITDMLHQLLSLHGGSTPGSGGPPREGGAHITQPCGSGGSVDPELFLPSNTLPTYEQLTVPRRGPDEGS
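Schedule – 37 °C overnight plating, 90-min dark dye load, 20-min compound pretreatment · System – stable KCNQ1 CHO-K1 line · Probe or stimulus – thallium- and potassium-containing depolarizing buffer · Measured by – kinetic FluxOR fluorescence, 10 s baseline plus 110 s post-stimulus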
Kir21 inh – Kir2.1 (mouse) channel inhibition; HEK293-Kir2.1, FluxOR thallium flux fluorescence; hits give low values; B-score at 10 µM; actives 0.85% (n = 310,000); P35561;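 active = fluorescence ratio B-score at or below minus 3 SD of library scores, with starting-brightness B-score within 2 SD, cut at about -4.2 in these data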;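 also: channel flux triggered by added potassium and thallium sulfate stimulus; B-score of peak minus minimum fluorescence over baseline after thallium stimulus; more negative B-score means stronger Kir2.1 block with less thallium influx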
KCNK3 inh – human KCNK3 channel inhibition, primary screen; CHO-KCNK3 thallium flux, FluxOR fluorescence; hits give low values; B-score at 10 µM; actives 0.84% (n = 340,000);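 active = B-score under library mean minus 4 SD, starting fluorescence ratio at most library mean plus 5 SD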;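 also: more negative B-score means stronger inhibition of thallium flux through KCNK3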
KCNK9 block – human KCNK9 channel inhibition | Q9NPC2 | HEK293 KCNK9, FluxOR thallium flux fluorescence; hits give low values | B-score at 10 µM | actives 1.2% (n = 310,000) | AID 488922;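 active = ratio B-score over 3 SD below the library mean, with starting fluorescence within 5 SD of its mean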;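 also: negative B-score means less thallium flux so channel inhibition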
KCNQ1 block – human KCNQ1 channel inhibition. P51787. B-score at 10 µM. CHO-K1 KCNQ1, FluxOR thallium flux fluorescence; hits give high values. actives 1.3% (n = 310,000);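 active = compounds whose thallium flux B-score, printed positive for inhibition, exceeds three library SD while starting fluorescence stays within three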;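 also: channel opened by potassium depolarization with thallium stimulus after 20 min compound exposure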
hERG protect – compounds protecting human hERG from proarrhythmic drug block. Q12809. CHO-hERG, FluxOR thallium flux, dofetilide IC70 present. activation (rescue from dofetilide block), less the hit threshold, % at 10 µM. actives 0.51% (n = 310,000). AID 1511;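 active = activation above the mean of controls blocked by dofetilide plus 5 SD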;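 also: thallium influx through hERG after potassium depolarization seen as dye fluorescence rise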
Hits are given with their value; - = inactive; . = not tested or not shown. Only some compounds are listed: those with a hit (about 3.7% of all), similar ones and a draw of the others.

SMILES	KCNQ1 act	Kir21 inh	KCNK3 inh	KCNK9 block	KCNQ1 block	hERG protect
CCN1C[C@@H]2[C@@H]3C(=O)N(C)C(=O)[C@@H]3[C@](C)(C(=O)OC)N2C1=NC	.	.	-	.	.	.
CCOc1ccc(OCC(=O)Nc2nccs2)cc1	-	-	-	-	-	-
CCOC(=O)c1nnn(-c2nonc2N)c1-c1ccccc1Cl	-	-4.94	-	-	-	-
COC(=O)C1=C(C)N(Cc2ccccc2)C(=NCCc2cccnc2)N[C@H]1c1ccccc1	-	-11.1	-	-	-	-
Cc1ccccc1CS(=O)(=O)c1nnc([C@H](Cc2ccccc2)NC(=O)OC(C)(C)C)o1	12	-	-	-	-	-
CC1CCN(C(=S)Nc2ccc(SC(F)F)cc2)CC1	-	-	-	-	-	-
CSc1nc2c(c(=O)[nH]1)C(c1ccccc1Cl)CC(=O)N2 (centres undefined)	-	-	-	-	-	9.7
CCOc1cc(CNCCO)cc(Br)c1OCc1ccc(Cl)cc1Cl	-	-13	-	-7.8	-	-
COc1cc(N2CCCC2)c(OC)cc1/C=C(/C#N)c1ccc(Br)cc1	-	-	-	-	-	-
CC(C)Cc1ccc(C(=O)NCCOc2ccccc2)o1	-	-	-	-	-	-
CCCCN(CCCC)S(=O)(=O)c1ccc(SCC(=O)OCC)c([N+](=O)[O-])c1	-	-	-	-	-	-
COC(=O)c1sc2nc(C)nc(SCC(=O)C(C)(C)C)c2c1C	-	-	-	-	-	-
NC(=NCCc1ccccc1)c1cccc([N+](=O)[O-])c1	-	-	-	-	7	-
Cc1onc(-c2ccccc2Cl)c1C(=O)Nc1nnc(-c2ccc(Br)cc2)s1	-	-	-	-	8	-
CC[C@@H](NS(=O)(=O)c1ccc(C)cc1)C(=O)Oc1ccc2c3c(c(=O)oc2c1)CCC3	-	-	-	-	-	-
CCCCn1nnc(NC(=O)c2ccc(-c3ccccc3[N+](=O)[O-])o2)n1	-	-	-	-	-	-
CCc1ccc(OCc2ccc(C(=O)O)o2)cc1	-	-	-	-	-	5.2
CC1(C)SC(=S)N(/N=C/c2ccccc2O)C1N(O)C(=O)Nc1ccccc1 (centres undefined)	-	-	-	-	8	-
Cc1ccc(OCCNC(=O)c2ccccc2SCC(=O)N2CCCC2)cc1	-	-	-	-	-	-
COc1ccc(CCN(Cc2nc3ccccc3c(=O)[nH]2)C(=O)c2ccco2)cc1	-	-	-	-	-	-
COc1cc(NC(=O)c2csc(-c3ccncc3)n2)cc(C(=O)Nc2cccc(C(F)(F)F)c2)c1	-	-	-	-	11	-
C=C(C)CN(CC)C(=O)CC1C(=O)NCCN1C (centres undefined)	-	-	-	-	-	-
CCOC(=O)c1sc(NC(=O)CCN2CC(C)OC(C)C2)c(C(=O)OCC)c1C (centres undefined)	-	-	.	-	-	-
CCOc1ccc(N=C2NC(=O)S/C2=C\c2ccc(Cl)cc2)cc1	-	-	-	-	-	11.1
CC1CC(C)CN(C(=O)c2ccc(C#N)cc2)C1 (centres undefined)	-	-	-	-	-	-
SMILES	KCNQ1 act	Kir21 inh	KCNK3 inh	KCNK9 block	KCNQ1 block	hERG protect
CCOC(=O)C1CCCN(CCc2ccccc2)C1 (centres undefined)	-	-	-	-	-	-
O=C(c1cccc(C(F)(F)F)c1)C1CCCN(Cc2ccc(OCCO)cc2)C1 (centres undefined)	-	-	-	-	-	-
Nc1ccc(N2CCCC2)c(S(=O)(=O)Nc2cccc(C(F)(F)F)c2)c1	.	.	-	.	.	.
Cc1nc(C2CCC3C4CCC5=CC(=O)CC[C@]5(C)C4CC[C@]23C)cs1 (some centres undefined)	-	-	.	-	7	-
COc1ccc(-c2nnc(SCc3ccccn3)n2C)cc1	-	-	-	-	-	-
Cc1noc(C)c1S(=O)(=O)NCc1ccc(CN(C)C)cc1	.	.	-	.	.	.
Cn1c(SCC(=O)Nc2ccccc2[N+](=O)[O-])nnc1C(F)(F)F	-	-	-	-	-	-
COc1ccc(NC(=O)Nc2ccc3c(c2)OCO3)c(C)c1	-	-	-	-	-	-
Cc1ccc(S(=O)(=O)Nc2cc(C(C)C)c(O)cc2C)cc1	-	-6.5	-	-	-	-
COc1ccc(CNCCC(c2ccccc2)c2ccc3c(c2)OCO3)cc1 (centres undefined)	-	-8.1	-	-	-	-
